Screens as filed in PubChem.
Rin1-Abl PPI inh – human Rin1-Abl interaction inhibition | inhibition, % at 7.35 µM | hit rate 0.4% among 360,000 | TR-FRET Rin1/Abl binding, biochemical | P00519+Q13671; in the data active = inhibition above about 5%, passing the limit was not always enough
ABHD5 PLIN5 PPI – ABHD5-PLIN5 protein interaction inhibition; Q00G26+Q8WTS1; Split G. princeps luciferase complementation, luminescence, 4 h; inhibition, % at 4 µM; hit rate 0.78% among 360,000;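 active = inhibition above the mean inhibition across every tested compound plus 3 SD, cut at about 22% in these data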;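 also: 0% = DMSO only wells and the 100% control is not disclosed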
XiGFP reactiv – reactivates the inactive X chromosome in mouse fibroblasts | XiGFP mouse fibroblasts, % GFP-positive cells imaging, 3 d; cells co-treated with 5-aza-dC sensitizer; scaled so ellipticine positive control = 100% | activation, % at 7.58 µM | hit rate 0.055% among 360,000 | AID 743238;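 active = mean normalized replicate activation at least 10% and every replicate at or above 10%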;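 also: 0% = median of on-plate neutral control wells and 100% = ellipticine 6 µM median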
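Material: SV40-immortalized XiGFP fibroblast cells, line 68-5-11 | Buffer or medium: DMEM containing 5-aza-dC | Dosing: One concentration, pinned | Times: 3 d treatment, 15 min room-temperature fixation | Controls: Ellipticine 6 µM positive control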
Rpn11 block – blocks the human proteasome subunit Rpn11. hit rate 0.59% among 360,000. human 26S proteasome, Ub4-pepOG fluorescence polarization; 20S core pre-blocked with epoxomicin. inhibition, % at 20 µM. O00487;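 active = inhibition at 20 µM, scaled to each plate's controls, above about 33%, limit read from the data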
NadD inh – blocks S. aureus nicotinate mononucleotide adenylyltransferase. hit rate 0.78% among 360,000. inhibition, % at 20 µM. purified NadD enzyme, colorimetric absorbance read-out; in the data active = inhibition above about 26%
Rpn11 inh conf – Rpn11 inhibition confirmation, single concentration. shares compounds with Rpn11 block. purified human 26S proteasome, Ub4-pepOG fluorescence polarization; proteasome pretreated with epoxomicin. inhibition, % at 20 µM. hit rate 29% among 1,900. AID 602318
MMP-2 inh – MMP-2 (human) inhibition counter-screen. shares compounds with Rpn11 block. inhibition, % at 20 µM. hit rate 4% among 1,900. recombinant MMP-2, FRET peptide cleavage fluorescence;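 also: human MMP-2 activated beforehand with APMA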
Target sequence (P08253 whole entry, looked up): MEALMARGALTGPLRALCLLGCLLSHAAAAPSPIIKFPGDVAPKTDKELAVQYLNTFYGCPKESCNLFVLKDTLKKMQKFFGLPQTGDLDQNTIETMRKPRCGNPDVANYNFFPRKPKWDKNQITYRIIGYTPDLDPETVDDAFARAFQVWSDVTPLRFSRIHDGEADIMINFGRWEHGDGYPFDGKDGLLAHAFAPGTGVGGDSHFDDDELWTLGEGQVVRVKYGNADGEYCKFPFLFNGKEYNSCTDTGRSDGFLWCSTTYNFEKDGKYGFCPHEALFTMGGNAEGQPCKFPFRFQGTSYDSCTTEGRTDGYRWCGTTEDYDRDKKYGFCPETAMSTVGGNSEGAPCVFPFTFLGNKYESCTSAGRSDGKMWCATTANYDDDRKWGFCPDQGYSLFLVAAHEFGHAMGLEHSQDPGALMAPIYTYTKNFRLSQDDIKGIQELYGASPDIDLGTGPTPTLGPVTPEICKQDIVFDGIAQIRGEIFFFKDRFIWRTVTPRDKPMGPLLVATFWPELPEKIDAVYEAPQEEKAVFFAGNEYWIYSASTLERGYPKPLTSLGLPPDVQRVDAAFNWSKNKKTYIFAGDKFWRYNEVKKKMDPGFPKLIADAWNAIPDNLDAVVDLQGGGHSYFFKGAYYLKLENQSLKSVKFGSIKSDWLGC
Thrombin FP – counter-screen for RPN11 inhibitors: inhibition of bovine thrombin | shares compounds with Rpn11 block | bovine thrombin cleavage of Ub4-pepOG, fluorescence polarization | inhibition, % at 20 µM | hit rate 13% among 1,900 | AID 602333;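 active = mean inhibition at least 40% at 20 µM, or signal 3 deviations below plate average, so some actives read negative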;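 also: plate controls were thrombin with DMSO for no effect and buffer wells lacking thrombin for full effect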
Numbers without * were called inactive; u = inconclusive; x = not tested or not shown; + = active, no number; ! = not confirmed by another sample. The list is not random: actives were taken first. Their share in the collection is about 1.9%. Rule as the data show it, unless noted: active = inhibition above about 40%; inactive = the rest.

SMILES	Rin1-Abl PPI inh	ABHD5 PLIN5 PPI	XiGFP reactiv	Rpn11 block	NadD inh	Rpn11 inh conf	MMP-2 inh	Thrombin FP
C[C@H](O)C#Cc1ccc2c(c1)O[C@H](CN(C)C(=O)Nc1ccccc1)[C@@H](C)CN([C@H](C)CO)S2(=O)=O	x	x	-1	x	x	x	x	x
CC(C)OC(=O)CC(=O)CSc1nc(-c2ccc(F)cc2)cc(-c2ccccc2)c1C#N	-4	-2	u	14	-1	x	x	x
CC(C)(C)c1ccc(/C=N/N2C(=O)CSC2=S)cc1	1	-11	0	48*	24	18	38	14
O=C(COC(=O)c1ccc(O)cc1)Nc1ccc(N2CCCCC2)cc1	-2	-1	x	56*	5	1	2	-2
Cc1cc(NC(=O)CSc2nc3c(sc4ccccc43)c(=O)n2CCCN2CCOCC2)n[nH]1	-3	0	x	-3	4	x	x	x
CCCCC[n+]1cccc2c3ccccc3ccc21	-5	2	0	-3	23	x	x	x
COc1ccc(S(=O)(=O)N2C[C@@H](O)COC[C@@H]3O[C@@H](CC(=O)NCCCN4CCOCC4)CC[C@H]32)cc1	x	x	0	x	x	x	x	x
Cc1ccc2c(c1)C(=O)C(=O)N2Cc1ccc(Br)cc1	-1	18	1	11	2	x	x	x
CN1/C(=C/C(=O)c2nc(S(C)(=O)=O)ncc2Cl)C(C)(C)c2ccccc21	-4	69*	x	49*	-3	2	-18	11
COc1cc(OC)cc(-c2c(C#Cc3ccsc3)c3cc(-c4ccc(C(N)=O)cc4)ccc3n2C)c1	2	-5	0	48*	23	12	7	10
C[C@H]1CN([C@@H](C)CO)C(=O)c2cc(NS(=O)(=O)c3cn(C)cn3)ccc2O[C@H]1CN(C)S(=O)(=O)c1cn(C)cn1	x	x	-1	x	x	x	x	x
CNC[C@@H]1Oc2ccc(NS(=O)(=O)c3ccc(F)cc3)cc2CC(=O)N([C@H](C)CO)C[C@H]1C	x	x	-1	x	x	x	x	x
CN(C)CC1CCC/C(=C\c2ccc(OC(=O)c3ccc(Cl)cc3)cc2)C1=O (stereo not drawn)	3	5	1	3	-1	x	x	x
COc1ccc(-c2cc(NC=O)c3ncc(-c4ccc(C(C)=O)cc4)n3c2)cn1	-7	1	0	55*	-1	26	-9	11
COc1ccc(NS(=O)(=O)c2cc([N+](=O)[O-])ccc2N/N=C/c2c(C)[nH]c3ccccc23)cc1	-1	-10	1	65*	11	44*	-26	-16
O=C(CN1CCCc2ccccc21)N/N=C/c1ccccc1	-5	-4	0	66*	3	10	-13	-5
CCc1ccc(/C=C/c2c[nH]c3ccccc23)[n+](CC)c1	-16	-2	1	50*	19	27	-23	43*
COCC(=O)Nc1ccc2c(c1)C(=O)N(C)C[C@H](OC)[C@@H](C)CN(C(=O)c1ccccc1)[C@@H](C)CO2	x	x	0	x	x	x	x	x
Cc1ccc2oc(=O)c(/C=C(\O)c3ccco3)nc2c1	4	-5	0	66*	3	70*	-31	-13
CCc1ccc(NC(=O)c2cc(-c3ccc(OC)cc3)on2)cc1	2	2	x	-1	1	x	x	x
COc1cc(-c2nc3cccc(C)n3c2NCC2CCCO2)ccc1O (stereo not drawn)	-5	-2	0	42*	-2	1	-30	+
COc1ccccc1-n1cnc2c(c1=O)c1nc3ccccc3nc1n2-c1ccc(C)c(C)c1	-2	12	0	54*	2	24	-23	0
COc1ccc(/C=N/NC(=O)c2nnn(-c3nonc3N)c2-c2cccs2)cc1OC	0	4	0	66*	10	21	-26	-16
COc1ccc(N=Cc2oc3ccc4ccccc4c3c2O)cc1	-2	1	0	56*	-2	60*	-42	21
Cc1nn(-c2ccccc2)c(Cl)c1/C=C1\SC(=S)NC1=O	-2	5	x	48*	8	-7	14	-7
SMILES	Rin1-Abl PPI inh	ABHD5 PLIN5 PPI	XiGFP reactiv	Rpn11 block	NadD inh	Rpn11 inh conf	MMP-2 inh	Thrombin FP
CCOc1ccc2nc(Nc3nc(CSc4nnnn4-c4ccccc4)cc(=O)[nH]3)nc(C)c2c1	-4	3	x	38*	2	-3	-18	6
COc1cc(/C=N/NC(=O)c2ccccc2O)ccc1OCC(=O)Nc1ccccc1	1	1	0	40	7	x	x	x
CCCCOC(=O)c1ccc(NC(=O)C(CCS(C)(=O)=O)NC(C)=O)cc1 (stereo not drawn)	4	19	x	36*	6	-15	-38	-8
CN(C)c1ccc(C=c2c3cc(O)ccc3n3c2cc(-c2ccccc2)[n+]3C)cc1	-12	-7	0	168*	27	177*	109*	155*
O=C1/C(=C/c2ccccn2)SC(=S)N1c1ccc(O)cc1	-5	-2	0	-3	0	x	x	x
COc1ccc(N2C(=O)CCC(C(=O)Nc3cccc(C)n3)C2c2ccc(OC)c(OC)c2)cc1 (stereo not drawn)	1	4	x	+	2	-11	-36	-8
O=C(c1cnccn1)N1CC(=O)N2[C@H](CO)[C@@H](c3ccc(/C=C/c4ccccc4)cc3)[C@@H]2C1	x	x	0	x	x	x	x	x
CCCNC(=O)N1C[C@@H](C)[C@H](OC)CN(C)C(=O)c2ccc(NC(C)=O)cc2OC[C@H]1C	x	x	0	x	x	x	x	x
O=C(COC(=O)CCNS(=O)(=O)c1ccc(Cl)cc1)Nc1ccccc1OC(F)F	0	-5	0	89*	1	-21	-38	-24
CCC(C)(C)NC(=O)c1ccc(Sc2nncn2C)c([N+](=O)[O-])c1	0	3	0	-3	2	x	x	x
CC(C)NC(=O)N1C[C@H]2[C@@H](c3ccccc31)[C@@H](CO)N2C(=O)c1ccc(F)cc1	x	x	1	x	x	x	x	x
C[C@@H]1CN([C@@H](C)CO)C(=O)Cc2cc(NS(C)(=O)=O)ccc2O[C@H]1CN(C)Cc1ccc(Oc2ccccc2)cc1	x	x	0	x	x	x	x	x
CCCc1c(C(=O)N/N=C/C=C/c2ccccc2)nnn1-c1nonc1N	-2	0	0	27	-2	x	x	x
C[C@H](CO)N1C[C@H](C)[C@H](CN(C)C(=O)CC2CC2)Oc2cc(C3=CCCC3)ccc2S1(=O)=O	x	x	1	x	x	x	x	x
CCN(CC)S(=O)(=O)c1cccc(NC(=O)COc2ccc(F)cc2Br)c1	-3	-7	0	46*	-11	1	26	-3
Cc1ccc(N(Cc2ccccc2)C(=O)c2cc(S(=O)(=O)N3CCOCC3)ccc2F)cc1	4	-1	-1	46*	-7	9	-19	-1
